In brackets after ≈: the same amount, converted by molar mass. Activity calls are given as the source filed them. The calls are words filed in the database; no cut-off is given here.
How the values were obtained:
[1] = tested on: Staphylococcus epidermidis; assay: Antimicrobial activity against Staphylococcus epidermidis INCQS 00016 ATCC 12228 at 256 ug/ml after 24 hrs by microdilution assay; assay type: functional, organism-based; conditions: ATCC 12228 INCQS 00016
Escherichia coli [2] = assay: Antimicrobial activity against Escherichia coli INCQS 00033 ATCC 25922 assessed as zone of inhibition at 5 mg/ml after 18 to 24 hrs by disc diffusion method; assay type: functional; conditions: ATCC 25922 INCQS 00033, read-out: IZ
Escherichia coli [3] = assay: Antimicrobial activity against Escherichia coli INCQS 00033 ATCC 25922 after 24 hrs by microdilution assay; assay type: functional; conditions: ATCC 25922 INCQS 00033, 24 h
Staphylococcus aureus [4] = assay: Antimicrobial activity against methicillin-resistant Staphylococcus aureus BMB9393 assessed as zone of inhibition at 5 mg/ml after 18 to 24 hrs by disc diffusion method; assay type: functional; conditions: read-out: IZ
Staphylococcus aureus [5] = assay: Antimicrobial activity against Staphylococcus aureus INCQS 00015 ATCC 25923 assessed as zone of inhibition at 5 mg/ml after 18 to 24 hrs by disc diffusion method; assay type: functional; conditions: read-out: IZ
Staphylococcus aureus [6] = assay: Antimicrobial activity against methicillin-resistant Staphylococcus aureus BMB9393 at 256 ug/ml after 24 hrs by microdilution assay; assay type: functional, organism-based
Pseudomonas aeruginosa [7] = assay: Ratio of MBC99.9 to MIC for Pseudomonas aeruginosa INCQS 00099 ATCC 27853; assay type: functional
Procedure, shortened: (§1)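 MBC/MIC ratio from the 24 h, 37°C microdilution MIC and the agar-plating MBC (99.9% growth inhibition). A ratio ≤2 was classed as bactericidal and ≥4 as bacteriostatic.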

Staphylococcus simulans [8] = assay: Bactericidal activity against Staphylococcus simulans INCQS 00254 ATCC 27851 at 256 ug/ml incubated for 24 hrs followed by transfer of microbial suspension to agar plates and measured after 24 hrs post transfer by resazurin dye-based colorimetric analysis; assay type: functional, organism-based
Procedure, shortened: (§2)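 For MBC, 10 µL from each clear MIC well was plated on agar and incubated 24 h at 37°C. MBC is the minimum concentration inhibiting 99.9% of growth. […] Triplicate.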

Pseudomonas aeruginosa [9] = assay: Bactericidal activity against Pseudomonas aeruginosa INCQS 00099 ATCC 27853 incubated for 24 hrs followed by transfer of microbial suspension to agar plates and measured after 24 hrs post transfer by resazurin dye-based colorimetric analysis; assay type: functional; conditions: INCQS 00099 ATCC 27853, 24 h, read-out: MBC99.9; procedure, shortened: as §2
Proteus mirabilis = assay: Antimicrobial activity against Proteus mirabilis INCQS 00095 ATCC 15290 assessed as zone of inhibition at 5 mg/ml after 18 to 24 hrs by disc diffusion method; assay type: functional; conditions: read-out: IZ
Escherichia coli [10] = assay: Bactericidal activity against Escherichia coli INCQS 00033 ATCC 25922 incubated for 24 hrs followed by transfer of microbial suspension to agar plates and measured after 24 hrs post transfer by resazurin dye-based colorimetric analysis; assay type: functional; conditions: ATCC 25922 INCQS 00033, 24 h, read-out: MBC99.9; procedure, shortened: as §2
Klebsiella pneumoniae = assay: Antimicrobial activity against Klebsiella pneumoniae INCQS 00083 ATCC 4352 assessed as zone of inhibition at 5 mg/ml after 18 to 24 hrs by disc diffusion method; assay type: functional; conditions: read-out: IZ
Staphylococcus simulans [11] = assay: Antimicrobial activity against Staphylococcus simulans INCQS 00254 ATCC 27851 at 256 ug/ml after 24 hrs by microdilution assay; assay type: functional, organism-based
Escherichia coli [12] = assay: Ratio of MBC99.9 to MIC for Escherichia coli INCQS 00033 ATCC 25922; assay type: functional, ATCC 25922 INCQS 00033; procedure, shortened: as §1
[13] = tested on: Staphylococcus epidermidis; assay: Bactericidal activity against Staphylococcus epidermidis INCQS 00016 ATCC 12228 at 256 ug/ml incubated for 24 hrs followed by transfer of microbial suspension to agar plates and measured after 24 hrs post transfer by resazurin dye-based colorimetric analysis; assay type: functional, organism-based; conditions: ATCC 12228 INCQS 00016; procedure, shortened: as §2
Pseudomonas aeruginosa [14] = assay: Antimicrobial activity against Pseudomonas aeruginosa INCQS 00099 ATCC 27853 assessed as zone of inhibition at 5 mg/ml after 18 to 24 hrs by disc diffusion method; assay type: functional; conditions: read-out: IZ
[15] = tested on: Staphylococcus epidermidis; assay: Antimicrobial activity against Staphylococcus epidermidis INCQS 00016 ATCC 12228 assessed as zone of inhibition at 5 mg/ml after 18 to 24 hrs by disc diffusion method; assay type: functional; conditions: ATCC 12228 INCQS 00016, read-out: IZ
Staphylococcus aureus [16] = assay: Bactericidal activity against Staphylococcus aureus INCQS 00015 ATCC 25923 at 256 ug/ml incubated for 24 hrs followed by transfer of microbial suspension to agar plates and measured after 24 hrs post transfer by resazurin dye-based colorimetric analysis; assay type: functional, organism-based; procedure, shortened: as §2
Staphylococcus simulans [17] = assay: Antimicrobial activity against Staphylococcus simulans INCQS 00254 ATCC 27851 assessed as zone of inhibition at 5 mg/ml after 18 to 24 hrs by disc diffusion method; assay type: functional; conditions: read-out: IZ
Enterococcus faecalis = assay: Antimicrobial activity against Enterococcus faecalis INCQS 00234 ATCC 29212 assessed as zone of inhibition at 5 mg/ml after 18 to 24 hrs by disc diffusion method; assay type: functional; conditions: ATCC 29212 INCQS 00234, read-out: IZ
Pseudomonas aeruginosa [18] = assay: Antimicrobial activity against Pseudomonas aeruginosa INCQS 00099 ATCC 27853 after 24 hrs by microdilution assay; assay type: functional; conditions: INCQS 00099 ATCC 27853, 24 h
Staphylococcus aureus [19] = assay: Bactericidal activity against methicillin-resistant Staphylococcus aureus BMB9393 at 256 ug/ml incubated for 24 hrs followed by transfer of microbial suspension to agar plates and measured after 24 hrs post transfer by resazurin dye-based colorimetric analysis; assay type: functional, organism-based
Procedure, shortened: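 From MIC wells with no visible growth, 10 µL is transferred to agar plates and incubated 24 h at 37°C. MBC is the minimum concentration inhibiting 99.9% of growth. […] Triplicate.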

[20] = Hemolytic activity against human erythrocytes assessed as hemolysis at 200 ug/ml after 3 hrs by spectrophotometric analysis relative to control; assay type: ADME, cell-based, Erythrocyte; conditions: read-out: Activity
Procedure, shortened: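 Erythrocytes collected in citrate tubes, washed three times with PBS pH 7.4 by centrifugation and resuspended in PBS. Incubated with compounds at 200 µg/mL for 3 h at 37°C. Released hemoglobin was read in the supernatant at 545 nm against 1% Triton X-100 (complete lysis) and 1% DMSO (negative control). Below 10% hemolysis was taken as hemocompatible. Three independent experiments.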

Staphylococcus aureus [21] = assay: Antimicrobial activity against Staphylococcus aureus INCQS 00015 ATCC 25923 at 256 ug/ml after 24 hrs by microdilution assay; assay type: functional, organism-based
[22] = tested on: Staphylococcus epidermidis; assay: Antimicrobial activity against Staphylococcus epidermidis INCQS 00016 ATCC 12228 after 24 hrs by microdilution assay; assay type: functional; conditions: ATCC 12228 INCQS 00016, 24 h
[23] = tested on: Staphylococcus epidermidis; assay: Bactericidal activity against Staphylococcus epidermidis INCQS 00016 ATCC 12228 incubated for 24 hrs followed by transfer of microbial suspension to agar plates and measured after 24 hrs post transfer by resazurin dye-based colorimetric analysis; assay type: functional; conditions: ATCC 12228 INCQS 00016, 24 h, read-out: MBC99.9; procedure, shortened: as §2
[24] = tested on: Staphylococcus epidermidis; assay: Ratio of MBC99.9 to MIC for Staphylococcus epidermidis INCQS 00016 ATCC 12228; assay type: functional, ATCC 12228 INCQS 00016; procedure, shortened: as §1

| SMILES | zone of inhibition at 5000 µg/mL (Escherichia coli [2]) | MIC (Escherichia coli [3]) | zone of inhibition at 5000 µg/mL (Staphylococcus aureus [4]) | zone of inhibition at 5000 µg/mL (Staphylococcus aureus [5]) | Activity (Staphylococcus aureus [6]) | Activity (Staphylococcus simulans [8]) | MBC (Pseudomonas aeruginosa [9]) | zone of inhibition at 5000 µg/mL (Proteus mirabilis) | MBC (Escherichia coli [10]) | zone of inhibition at 5000 µg/mL (Klebsiella pneumoniae) | Activity (Staphylococcus simulans [11]) | Ratio (Escherichia coli [12]) | zone of inhibition at 5000 µg/mL (Pseudomonas aeruginosa [14]) | zone of inhibition at 5000 µg/mL [15] | Activity (Staphylococcus aureus [16]) | zone of inhibition at 5000 µg/mL (Staphylococcus simulans [17]) | zone of inhibition at 5000 µg/mL (Enterococcus faecalis) | MIC (Pseudomonas aeruginosa [18]) | Activity (Staphylococcus aureus [19]) | hemolysis at 3 h, 200 ug/ml [20] | also measured |
| --- | --- | --- | --- | --- | --- | --- | --- | --- | --- | --- | --- | --- | --- | --- | --- | --- | --- | --- | --- | --- | --- |
| COC(=O)c1c(C)nc(C)c2c1C(=O)C(Br)=C(NC[C@H]1O[C@@H](OC)[C@@H]3OC(C)(C)O[C@@H]31)C2=O | 17 mm | 8 µg/mL (≈ 15.2 µM) | 12 mm | 13 mm | inactive | inactive | 8 µg/mL (≈ 15.2 µM) | 0 mm | 8 µg/mL (≈ 15.2 µM) | 0 mm | inactive | 1 | 17 mm | 11 mm | inactive | 0 mm | 0 mm | 8 µg/mL (≈ 15.2 µM) | inactive | < 10% | Activity [1]: inactive; Ratio (Pseudomonas aeruginosa [7]): 1; Activity [13]: inactive; Activity (Staphylococcus aureus [21]): inactive |
| COC(=O)c1c(C)nc(C)c2c1C(=O)C(Br)=C(N)C2=O | 30 mm | 8 µg/mL (≈ 23.6 µM) | 22 mm | 23 mm | inactive | inactive | 32 µg/mL (≈ 94.4 µM) | 0 mm | 8 µg/mL (≈ 23.6 µM) | 0 mm | inactive | 1 | 28 mm | 22 mm | inactive | 17 mm | 0 mm | 32 µg/mL (≈ 94.4 µM) | inactive | 10.1 to 14.4% | MIC [22]: 32 µg/mL (≈ 94.4 µM); MBC [23]: 32 µg/mL (≈ 94.4 µM); Ratio (Pseudomonas aeruginosa [7]): 1; Ratio [24]: 1; Activity (Staphylococcus aureus [21]): inactive |
| CO[C@@H]1O[C@H](CNC2=C(Cl)C(=O)c3ccccc3C2=O)[C@H]2OC(C)(C)O[C@@H]12 | 10 mm | 8 µg/mL (≈ 20.3 µM) | 0 mm | 0 mm | inactive | inactive | 32 µg/mL (≈ 81.3 µM) | 0 mm | 8 µg/mL (≈ 20.3 µM) | 0 mm | inactive | 1 | 9 mm | 9 mm | inactive | 7 mm | 0 mm | 32 µg/mL (≈ 81.3 µM) | inactive | < 10% | Activity [1]: inactive; Activity [13]: inactive; Activity (Staphylococcus aureus [21]): inactive |
